Source: ChEMBL document CHEMBL5143731, “N-Acylamino Saccharin as an Emerging Cysteine-Directed Covalent Warhead and Its Application in the Identification of Novel FBPase Inhibitors toward Glucose Reduction” (J Med Chem, 2022)
pIC50: −log10 of the molar value. Activity calls are given as the source filed them. The rule behind the calls is not given here.

Legend:
Mus musculus [1] = experiment: Hypoglycemic activity in 12 hrs fasted ICR mouse assessed as reduction in blood glucose AUC (0 to 2 hrs) at 30 mg/kg, ip measured after 2 hrs; assay type: functional; parameters: scale not given: the % may be the effect or the level left
Method in brief: (§1)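 OGTT: 12 h-fasted ICR mice (n = 6 per group) dosed ip (10 or 30 mg/kg in 10% ricinus oil/water), with vehicle and metformin 250 mg/kg controls, 1 h before oral glucose 2 g/kg. Tail blood glucose by glucometer at 0, 0.25, 0.5, 1, 1.5 and 2 h; AUC 0−2 h computed. Food withheld.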

[2] = biological target: T1, Fructose-1,6-bisphosphatase 1 (Homo sapiens, UniProt P09467); experiment: Inhibition of human FBPase expressed Escherichia coli BL21 in by malachite green dye based spectrophotometry
T1 sequence (P09467 whole entry): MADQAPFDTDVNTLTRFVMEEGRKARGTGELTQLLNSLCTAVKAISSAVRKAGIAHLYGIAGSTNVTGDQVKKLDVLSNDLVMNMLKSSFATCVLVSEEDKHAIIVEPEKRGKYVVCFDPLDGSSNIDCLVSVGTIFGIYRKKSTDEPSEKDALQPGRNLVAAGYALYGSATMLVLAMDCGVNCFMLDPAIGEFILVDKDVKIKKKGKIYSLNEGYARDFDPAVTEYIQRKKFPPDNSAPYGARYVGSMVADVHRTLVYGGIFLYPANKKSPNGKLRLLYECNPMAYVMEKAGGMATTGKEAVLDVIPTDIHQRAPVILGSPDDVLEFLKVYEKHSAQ
Method in brief: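 His-tagged human liver FBPase expressed in E. coli BL21(DE3) and purified by Ni affinity. Phosphate released from FBP complexed with ammonium molybdate/malachite green and read at 620 nm against a KH2PO4 standard curve (2−60 μM). Initial rates at saturating substrate, fixed effector and varied inhibitor fitted to the Hill equation for IC50.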

Mus musculus [3] = experiment: Hypoglycemic activity in 12 hrs fasted ICR mouse assessed as reduction in blood glucose AUC (0 to 2 hrs) at 10 mg/kg, ip measured after 2 hrs; assay type: functional; parameters: scale not given: the % may be the effect or the level left; method in brief: as §1
[4] = biological target: T2, Fructose-1,6-bisphosphatase 1 (Homo sapiens) (UniProt P09467); experiment: Inhibition of human FBPase in ICR mouse serum starved primary hepatocytes assessed as glucose lowering effect; assay type: cell-based; settings: Hepatocyte, dose 50-300 µM
T2 sequence (whole entry): T1 sequence (P09467 whole entry)
Method in brief: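 Primary mouse hepatocytes serum-starved overnight, then exposed in DMEM for 6 h to test compounds (50−300 μM), metformin 1 mM or saccharin 50 or 100 μM. Gluconeogenesis assessed as glucose in the culture medium. Mean ± SEM reported, Student's t-test versus vehicle.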

Homo sapiens [5] = organism: Homo sapiens; experiment: Selectivity ratio of IC50 for human FBPase to IC50 for recombinant ALDOC (unknown origin)
Method in brief: (§2)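 Aldolase (ALDOA/B/C) IC50 by NADH-coupled assay: enzyme plus serial compound dilutions, 0.41 mM NADH and TPI in 0.1 M Tris pH 7.4/0.2 M K-acetate, 3 min at 37 °C. Started with FBP and […], A340 read every 30 s for 6 min. Ratios against the FBPase IC50 from malachite green phosphate assay (620 nm).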

[6] = Drug uptake in 12 hrs fasted ICR mouse assessed as plasma concentration at 30 mg/kg, ip measured after 6 hrs by LC-MS/MS analysis; assay type: ADME, organism-based; settings: in vivo
Method in brief: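 Plasma levels of parent and of released saccharin followed over 0−24 h after a single 30 mg/kg ip dose to 12 h-fasted male ICR mice. Plasma was obtained from K2EDTA blood (4 °C spin, stored at −70 °C) and measured by LC−MS/MS.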

[7] = Half life of the compound in DMSO; assay type: physicochemical
Method in brief: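 Electrophile (20 μmol) incubated at 37 °C either in pH 7.4 buffer, or in DMSO-d6/D2O (5:1), with or without glutathione. Decay followed by 1H NMR kinetics. First-order rate constant kpseudo-1st taken from ln[electrophile] versus time; t1/2 = 0.693/(60×k), in min.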

Mus musculus [8] = experiment: Hypoglycemic activity in ICR mouse assessed as improvement in glucose tolerance at 10 to 30 mg/kg, ip administered 1 hr prior to oral glucose at 2 g/kg and measured after 0.25 hr by OGTT; settings: dose 10-30 mg/kg
Mus musculus [9] = experiment: Hypoglycemic activity in 12 hrs fasted ICR mouse assessed as reduction in blood glucose AUC (0 to 6 hrs) at 10 mg/kg, ip measured after 6 hrs; assay type: functional; parameters: scale not given: the % may be the effect or the level left
Method in brief: (§3)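 Male ICR mice (n = 4 per group), fasted 12 h with food withheld throughout. Single ip dose in 10% ricinus oil in water; vehicle and metformin 250 mg/kg as controls. Tail-vein glucose by glucometer at 0, 1, 2, 4 and 6 h; AUC over 0−6 h calculated.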

[10] = biological target: Epidermal growth factor receptor (Homo sapiens) (UniProt P00533); experiment: Inhibition of EGFR (unknown origin) at 300 uM measured after 40 mins in presence of ATP by luminescence assay relative to control
Method in brief: (§4)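 Kinase reaction (50 μL): 40 mM Tris pH 7.4, 10 mM MgCl2, 0.1 mg/mL BSA, 1 mM DTT, 10 μM ATP, kinase and substrate, with 1% final DMSO. Run 40 min at 30 °C. Residual ATP read by Kinase-Glo Plus luminescence, inversely related to kinase activity.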

Mus musculus [11] = experiment: Hypoglycemic activity in ICR mouse assessed as glucose lowering effect at 30 mg/kg, ip measured after 2 to 6 hrs; assay type: functional, organism-based; settings: time 2-6 hrs
Method in brief: (§5)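 Fasted (12 h) male ICR mice received one intraperitoneal dose in 10% ricinus oil/water vehicle; metformin 250 mg/kg served as control. Food was withheld. Tail blood glucose was read by glucometer at 0, 1, 2, 4 and 6 h.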

Mus musculus [12] = experiment: Hypoglycemic activity in 12 hrs fasted ICR mouse assessed as reduction in blood glucose AUC (0 to 6 hrs) at 30 mg/kg, ip measured after 6 hrs; assay type: functional; parameters: scale not given: the % may be the effect or the level left; method in brief: as §3
[13] = biological target: Tyrosine-protein kinase BTK (Homo sapiens) (UniProt Q06187); experiment: Inhibition of BTK (unknown origin) at 300 uM measured after 40 mins in presence of ATP by luminescence assay relative to control; method in brief: as §4
Homo sapiens [14] = organism: Homo sapiens; experiment: Selectivity ratio of IC50 for human FBPase to IC50 for recombinant ALDOB (unknown origin); method in brief: as §2
Homo sapiens [15] = organism: Homo sapiens; experiment: Selectivity ratio of IC50 for human FBPase to IC50 for recombinant ALDOA (unknown origin); method in brief: as §2
Mus musculus [16] = experiment: Hypoglycemic activity in 12 hrs fasted ICR mouse assessed as glucose lowering effect at 10 to 30 mg/kg, ip measured after 2 hrs; assay type: functional, organism-based; settings: dose 10-30 mg/kg; method in brief: as §5
Hepatocyte = experiment: Cytotoxicity in ICR mouse serum starved primary hepatocytes assessed as reduction in cell viability at 50 to 300 uM; assay type: toxicity, cell-based; settings: dose 50-300 µM

Chain of Tyrosine-protein kinase BTK (Homo sapiens) (Q06187 whole entry): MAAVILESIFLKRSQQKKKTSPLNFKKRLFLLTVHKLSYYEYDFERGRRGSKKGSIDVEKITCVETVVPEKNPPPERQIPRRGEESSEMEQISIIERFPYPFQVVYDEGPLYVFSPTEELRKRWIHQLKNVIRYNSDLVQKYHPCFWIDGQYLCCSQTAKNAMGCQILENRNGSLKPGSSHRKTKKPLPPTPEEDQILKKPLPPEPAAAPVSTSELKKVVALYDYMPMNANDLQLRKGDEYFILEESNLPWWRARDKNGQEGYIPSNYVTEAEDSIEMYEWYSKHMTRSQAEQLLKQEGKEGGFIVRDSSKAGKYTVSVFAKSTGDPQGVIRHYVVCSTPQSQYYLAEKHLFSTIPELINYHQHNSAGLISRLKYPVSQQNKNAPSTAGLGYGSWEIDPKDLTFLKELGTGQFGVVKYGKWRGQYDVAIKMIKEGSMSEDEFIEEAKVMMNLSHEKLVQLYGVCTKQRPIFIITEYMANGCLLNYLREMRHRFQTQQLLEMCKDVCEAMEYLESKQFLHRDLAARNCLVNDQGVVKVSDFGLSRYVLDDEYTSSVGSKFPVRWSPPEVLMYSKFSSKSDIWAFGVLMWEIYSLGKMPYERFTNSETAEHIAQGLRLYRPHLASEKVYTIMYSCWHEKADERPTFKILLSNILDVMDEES
Chain of Epidermal growth factor receptor (Homo sapiens) (P00533 whole entry): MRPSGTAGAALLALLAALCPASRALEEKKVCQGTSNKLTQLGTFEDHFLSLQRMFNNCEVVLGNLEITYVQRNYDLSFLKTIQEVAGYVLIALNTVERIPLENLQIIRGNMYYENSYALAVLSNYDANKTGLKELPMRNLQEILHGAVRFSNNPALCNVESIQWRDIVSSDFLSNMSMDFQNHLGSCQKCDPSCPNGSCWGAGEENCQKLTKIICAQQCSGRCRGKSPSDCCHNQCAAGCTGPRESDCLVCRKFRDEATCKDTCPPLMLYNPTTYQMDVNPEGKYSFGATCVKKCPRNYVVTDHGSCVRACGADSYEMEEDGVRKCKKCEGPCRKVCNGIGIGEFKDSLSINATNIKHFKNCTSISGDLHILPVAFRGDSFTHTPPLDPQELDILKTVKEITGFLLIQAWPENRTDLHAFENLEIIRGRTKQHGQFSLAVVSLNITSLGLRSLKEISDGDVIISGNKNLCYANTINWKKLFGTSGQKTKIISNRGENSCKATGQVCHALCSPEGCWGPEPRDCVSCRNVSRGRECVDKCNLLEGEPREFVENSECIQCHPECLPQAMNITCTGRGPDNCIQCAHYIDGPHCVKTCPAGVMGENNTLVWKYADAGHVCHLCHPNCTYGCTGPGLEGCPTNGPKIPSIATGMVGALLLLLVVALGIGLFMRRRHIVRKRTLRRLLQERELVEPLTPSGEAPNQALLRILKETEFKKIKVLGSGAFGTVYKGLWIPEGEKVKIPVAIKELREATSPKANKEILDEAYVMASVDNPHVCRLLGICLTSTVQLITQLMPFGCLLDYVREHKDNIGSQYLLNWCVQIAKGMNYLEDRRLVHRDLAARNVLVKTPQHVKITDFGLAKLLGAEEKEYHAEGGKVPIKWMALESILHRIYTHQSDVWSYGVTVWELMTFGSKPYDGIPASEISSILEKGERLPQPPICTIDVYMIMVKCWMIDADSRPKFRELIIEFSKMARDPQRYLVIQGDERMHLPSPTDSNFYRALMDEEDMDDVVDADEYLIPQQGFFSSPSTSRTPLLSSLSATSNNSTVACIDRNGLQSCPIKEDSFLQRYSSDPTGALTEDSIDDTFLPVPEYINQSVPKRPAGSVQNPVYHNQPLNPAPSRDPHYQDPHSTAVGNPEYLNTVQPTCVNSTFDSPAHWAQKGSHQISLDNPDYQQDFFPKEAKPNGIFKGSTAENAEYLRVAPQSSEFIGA

pIC50 [2]: 5.47
inhibition [4]: Active
Ratio IC50 (Homo sapiens [5]): > 25
Cp [6]: Active
half-life [7]: > 167 h
inhibition [10]: < 50%
inhibition [13]: < 50%
Ratio IC50 (Homo sapiens [14]): > 25
Ratio IC50 (Homo sapiens [15]): > 25
Structure (SMILES): O=C(NCc1ccccc1)N1C(=O)c2ccccc2S1(=O)=O
Activity (Mus musculus [1]): 17.7%
Activity (Mus musculus [3]): 20.2%
Activity (Mus musculus [8]): Active
Activity (Mus musculus [9]): 15.3%
Activity (Mus musculus [11]): Active
Activity (Mus musculus [12]): 42.4%
Activity (Mus musculus [16]): Active
Activity (Hepatocyte): Non-Toxic
